Molecules are shown by their SMILES.

The text below walks through data of ChEMBL document CHEMBL1148915, “Steroids and sesquiterpenoids from the soft corals Dendronephthya gigantea and Lemnalia cervicorni” (2004).

One test concerns P388. Kind of test: Cytotoxicity against mouse P388 cells. It counts as functional. As to conditions: read-out: ED50 (the source's name). The procedure, abridged: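 P-388 mouse lymphocytic leukemia cells supplied by an academic lab (Purdue); in vitro cytotoxicity assay run by a previously described procedure; ED50 reported in µM; mithramycin included as positive control.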
A further test deals with HT-29. Briefly: Cytotoxicity against human HT29 cells. It is filed as functional. The following applies: read-out: ED50 (the source's name). The procedure, abridged:
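HT-29 human colon adenocarcinoma cells obtained from ATCC; in vitro cytotoxicity assay run by a previously described procedure; value given as ED50 in µM; mithramycin run as positive control.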

As to `CC(C)CCC(=O)[C@@H](C)[C@H]1CC[C@H]2[C@@H]3CC[C@H]4CC(=O)C=C[C@]4(C)[C@H]3CC[C@]12C`, the values for the EC50 in the test with P388 and in the test on HT-29 were 8.93 µM and 9.03 µM, respectively.
With `CC1=CC(=O)[C@@H]2[C@@H]3[C@H](C(C)C)CC[C@@]2(C)[C@@H]13`, the EC50 in the test with P388 and in the test with HT-29 was more than 50 µM throughout.
As for `C=C1C[C@H](O)[C@@H]2[C@@H]3[C@H](C(C)C)CC[C@@]2(C)[C@@H]13` [CERVICOL], the EC50 in the test with P388 and with HT-29 was more than 50 µM in each case.
With `CC(C)C/C=C/[C@@H](C)[C@H]1CC[C@H]2[C@@H]3CC[C@H]4CC(=O)C=C[C@]4(C)[C@H]3CC[C@]12C` [DENDRONESTERONE A], the EC50 in the test with P388 was 9.84 µM; in the test on HT-29 it was more than 100 µM.
For `C=C(CC[C@@H](C)[C@H]1CC[C@H]2[C@@H]3CC[C@H]4CC(=O)C=C[C@]4(C)[C@H]3CC[C@]12C)C(C)C` [DENDRONESTERONE B] the same measures were more than 100 µM and more than 100 µM.
Taken in the same sequence, the figures for `CC(C)C/C=C/[C@@H](C)[C@H]1CC[C@H]2[C@@H]3CCC4=CC(=O)C=C[C@]4(C)[C@H]3CC[C@]12C` [DENDRONESTERONE C] were more than 100 µM and more than 100 µM.
Taken in the same sequence, the figures for `CC1=C[C@H](O)[C@@H]2[C@@H]3[C@H](C(C)C)CC[C@@]2(C)[C@@H]13` [ISOLEMNALOL] were more than 50 µM and more than 50 µM.
Take `C=C1[C@H](O)C[C@@H]2[C@@H]3[C@H](C(C)C)CC[C@@]2(C)[C@@H]13` [LEMNALOL]: the EC50 in the test with P388 came out at 16.3 µM; in the test with HT-29 it was 10.5 µM.
With `CO[C@H](C(=O)[C@@H](O)[C@@H](C)O)[C@@H]1Cc2cc3cc(O[C@H]4C[C@@H](O[C@@H]5C[C@@H](O)[C@H](O)[C@@H](C)O5)[C@H](O)[C@@H](C)O4)c(C)c(O)c3c(O)c2C(=O)[C@H]1O[C@H]1C[C@@H](O[C@@H]2C[C@@H](O)[C@@H](O[C@@H]3C[C@](C)(O)[C@H](O)[C@@H](C)O3)[C@@H](C)O2)[C@H](O)[C@@H](C)O1` [PLICAMYCIN], the results for the EC50 in the test with P388 and with HT-29 were 0.15 µM and 0.21 µM, respectively.
